Results pooled from the literature.
Compare with care: the assays were run in different laboratories.
Target: Protein kinase C zeta type (PRKCZ, Homo sapiens, UniProt Q05513)
One construct used (Q05513 1-592): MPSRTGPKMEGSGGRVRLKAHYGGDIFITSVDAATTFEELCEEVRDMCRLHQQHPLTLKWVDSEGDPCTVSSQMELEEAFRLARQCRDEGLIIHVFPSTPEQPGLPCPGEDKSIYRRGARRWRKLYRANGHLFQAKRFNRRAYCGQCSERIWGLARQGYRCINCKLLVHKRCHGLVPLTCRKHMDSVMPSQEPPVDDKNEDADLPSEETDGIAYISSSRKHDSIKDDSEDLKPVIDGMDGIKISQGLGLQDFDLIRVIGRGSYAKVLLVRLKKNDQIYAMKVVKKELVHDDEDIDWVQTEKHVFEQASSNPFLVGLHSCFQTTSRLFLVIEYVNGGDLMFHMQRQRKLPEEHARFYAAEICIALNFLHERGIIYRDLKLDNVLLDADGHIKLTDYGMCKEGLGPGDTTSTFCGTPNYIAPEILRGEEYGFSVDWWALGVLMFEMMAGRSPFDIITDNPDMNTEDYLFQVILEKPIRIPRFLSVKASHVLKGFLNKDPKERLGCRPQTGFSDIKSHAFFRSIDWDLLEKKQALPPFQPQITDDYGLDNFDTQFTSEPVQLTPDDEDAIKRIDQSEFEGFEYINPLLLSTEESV

Structure (SMILES) | effect on | action | technique | tested at | quantity | result
COc1cccc2c(NCc3ccccc3)nc(-n3c(N)nc4ccccc43)nc12 | target engagement in cells | inhibitor | chemoproteomics | 20 mM | inhibition | 19.7%
COc1cc2ncnc(Nc3ccc(Oc4ccccc4)c(C)c3C)c2cc1OC | enzyme activity | inhibitor |  | 1 µM | inhibition | 14%
Cc1cnc(NC2CCOCC2)nc1-n1cnc(C(=O)NC(CN)c2cc(F)cc(Cl)c2)c1 (stereo not drawn) | enzyme activity | inhibitor | radiometric | 1 µM | remaining activity | 106%
FC(F)c1nc2ccccc2n1-c1nc(N2CCOCC2)nc(N2CCOCC2)n1 | enzyme activity | inhibitor |  | 10 µM | remaining activity | 87%
CNC(=O)c1cc(Oc2ccc(NC(=O)Nc3ccc(Cl)c(C(F)(F)F)c3)cc2)ccn1 | enzyme activity | inhibitor |  | 10 µM | inhibition | -5%
O=C1NC(=O)c2cc(Nc3ccc(F)cc3)c(Nc3ccc(F)cc3)cc21 | cell-free assay |  |  | 0.5 µM | remaining signal | 100%
COc1cc(-c2cc(-c3ccc(N4CCNCC4)cc3)cnc2C)cc(OC)c1OC | enzyme activity | inhibitor |  | 0.1 µM | inhibition | 5%
Cn1c2c(Cl)c(Cl)ccc2c2cn[nH]c(=O)c21 | thermal stability |  | DSF | 10 µM | ΔTm | 0 °C
Cc1ccc(Nc2nccc(N(C)c3ccc4c(C)n(C)nc4c3)n2)cc1S(N)(=O)=O | enzyme activity | inhibitor |  | 0.3 µM | inhibition | -3%
Cc1ccc(NC(=O)c2ccc(C)c(C(F)(F)F)c2)cc1C#Cc1nn(C2CCC(O)CC2)c2ncnc(N)c12 (stereo not drawn) | cell-free assay |  |  | 10 µM | remaining signal | 99%
Cn1c2c(c3ccc(Cl)c(Cl)c31)C(C#N)C1(CCNCC1)NC2=O (racemic) | thermal stability |  | DSF | 10 µM | ΔTm | 0.9 °C
COc1cc(Cl)c(C(=O)N[C@@H](CN[C@H]2CC[C@@H](N)CC2)Cc2ccc(C#N)cc2)cc1-c1ccc(CN[C@H](C)c2ccc(C)cc2)o1 | enzyme activity | inhibitor |  | 1 µM | remaining activity | 91%
CC(C)(C)c1nc(-c2cccc(NS(=O)(=O)c3c(F)cccc3F)c2F)c(-c2ccnc(N)n2)s1 | enzyme activity | inhibitor | radiometric | 1 µM | remaining activity | 109%
Cc1ccc(C(=O)NCc2ccsc2)cc1C#Cc1cn(C(C)C)c2ncnc(N)c12 | enzyme activity | inhibitor |  | 1 µM | activity vs control | 111%
COc1cc(Nc2cnc(C#N)c(O[C@H](C)CN(C)C)n2)ncc1-c1cnn(C)c1 | enzyme activity | inhibitor | radiometric | 1 µM | remaining activity | 121%
Cn1c2c(c3ccccc31)C(C#N)C(C)(C)NC2=O (stereo not drawn) | thermal stability |  | DSF | 10 µM | ΔTm | -0.3 °C
Cc1sc(C(=O)NC2COC2)cc1-n1cc(NC(=O)Nc2c(F)cccc2Cl)cn1 | enzyme activity | inhibitor |  | 10 µM | remaining activity | 104%
CC(C)(C)C(=O)c1sc(NC2CCCCC2)nc1N | enzyme activity | inhibitor |  | 10 µM | remaining activity | 104%
